{"data": "Results collected from several papers", "target": "Serine/threonine-protein kinase 24 (STK24, Homo sapiens, UniProt Q9Y6E0)"}
{"SMILES": "CC(C)(C)c1nc(-c2cccc(NS(=O)(=O)c3c(F)cccc3F)c2F)c(-c2ccnc(N)n2)s1", "test": "enzyme activity, inhibitor, radiometric", "conditions": "1 µM", "measurement": "remaining activity", "result": "14%"}
{"SMILES": "CN(C)c1ncnc(-c2ccc3nc(Nc4cc(CN5CCN(C(=O)CC(F)(F)F)CC5)ccn4)[nH]c3c2)c1Cl", "test": "cell-free assay, competition with immobilised ligand", "conditions": "1 µM", "measurement": "remaining binding", "result": "90%"}
{"SMILES": "COc1cc(Nc2cnc(C#N)c(O[C@H](C)CN(C)C)n2)ncc1-c1cnn(C)c1", "test": "enzyme activity, inhibitor, radiometric", "conditions": "1 µM", "measurement": "remaining activity", "result": "89%"}
{"SMILES": "O=C(N[C@H]1CCCCC/C=C\\C2C[C@@]2(C(=O)O)NC(=O)[C@@H]2C[C@@H](Oc3ccncc3)CN2C1=O)OC1CCCC1 (stereo partly drawn)", "test": "binding, competition with immobilised ligand", "conditions": "1 µM", "measurement": "remaining binding", "result": "81%"}
{"SMILES": "Oc1cccc(-c2nc(N3CCOCC3)c3oc4ncccc4c3n2)c1", "test": "cell-free assay", "conditions": "0.5 µM", "measurement": "remaining signal", "result": "100%"}
{"SMILES": "CCN1CCN(Cc2ccc(NC(=O)c3ccc(C)c(/C=C/c4cnc5[nH]ccc5c4OC)c3)cc2C(F)(F)F)CC1", "test": "target engagement in cells, inhibitor, chemoproteomics", "test system": "A-375", "conditions": "0.5 µM", "measurement": "inhibition", "result": "-36.9%"}
{"SMILES": "COc1cc(Cl)c(C(=O)N[C@@H](CN[C@H]2CC[C@@H](N)CC2)Cc2ccc(C#N)cc2)cc1-c1ccc(CN[C@H](C)c2ccc(C)cc2)o1", "test": "enzyme activity, inhibitor", "conditions": "1 µM", "measurement": "remaining activity", "result": "96%"}
{"SMILES": "CC(C)(O)[C@H]1CC[C@H](Nc2ccc3ncc(-c4cccc(C(F)(F)F)c4)n3n2)CC1", "test": "enzyme activity, inhibitor", "conditions": "1 µM", "measurement": "remaining activity", "result": "96.1%"}
{"SMILES": "CCN1CCN(Cc2ccc(NC(=O)c3ccc(C)c(Oc4ccnc5[nH]ccc45)c3)cc2C(F)(F)F)CC1", "test": "target engagement in cells, inhibitor, chemoproteomics", "test system": "A-375", "conditions": "50 nM", "measurement": "inhibition", "result": "-10.7%"}
{"SMILES": "CN1CCC2(CC1)NC(=O)c1c(c3ccc(Cl)c(Cl)c3n1C)C2C#N (racemic)", "test": "thermal stability, DSF", "conditions": "10 µM", "measurement": "ΔTm", "result": "-0.6 °C"}
{"SMILES": "CCCCNc1ncc2c(-c3ccc(F)cc3)nn(C[C@H]3CC[C@H](N)CC3)c2n1", "test": "target engagement in cells, inhibitor, chemoproteomics", "conditions": "20 mM", "measurement": "inhibition", "result": "8.3%"}
{"SMILES": "C[C@H](NC(=O)c1cnc2n1[C@](C)(Cc1ccc(C#N)cc1)C(=O)N2c1cc(Cl)c(F)c(Cl)c1)C(=O)NC1(c2ccccn2)CC1", "test": "cell-free assay, competition with immobilised ligand", "conditions": "1 µM", "measurement": "remaining binding", "result": "100%"}
{"SMILES": "Cn1cncc1C1=CN(c2ncnc3[nH]cnc23)CCS1", "test": "enzyme activity, inhibitor, radiometric", "conditions": "50 nM", "measurement": "inhibition", "result": "13.2%"}
{"SMILES": "Cc1ccc(Nc2nccc(N(C)c3ccc4c(C)n(C)nc4c3)n2)cc1S(N)(=O)=O", "test": "enzyme activity, inhibitor", "conditions": "0.3 µM", "measurement": "inhibition", "result": "-5%"}
{"SMILES": "COc1ccc2c(O[C@@H]3C[C@H]4C(=O)N[C@]5(C(=O)O)CC5/C=C\\CCCCC[C@H](NC(=O)OC5CCCC5)C(=O)N4C3)cc(-c3csc(NC(=O)C(C)C)n3)nc2c1C (stereo partly drawn)", "test": "cell-free assay, competition with immobilised ligand", "conditions": "1 µM", "measurement": "remaining binding", "result": "100%"}
{"SMILES": "O=C1Nc2ccc(Cl)cc2C1=Cc1cc(Cl)c(O)c(Cl)c1", "test": "cell-free assay", "conditions": "0.5 µM", "measurement": "remaining signal", "result": "104%"}
{"SMILES": "Cn1c2c(c3ccc(Cl)c(Cl)c31)C(C#N)C1(CCN(C(=O)OC(C)(C)C)CC1)NC2=O (racemic)", "test": "thermal stability, DSF", "conditions": "10 µM", "measurement": "ΔTm", "result": "0 °C"}
{"SMILES": "Cc1ccc(C(=O)Nc2ccc(CN3CCN(C)CC3)c(C(F)(F)F)c2)cc1C#Cc1cnc2cccnn12", "test": "enzyme activity, inhibitor", "conditions": "23.5 nM", "measurement": "remaining activity", "result": "88%"}
{"SMILES": "O=C(Nc1cnn(-c2csc(C(=O)NC3COC3)c2)c1)Nc1ccccc1Cl", "test": "enzyme activity, inhibitor", "conditions": "5 µM", "measurement": "remaining activity", "result": "113%"}
{"SMILES": "COc1cc(-c2cc(-c3ccc(N4CCNCC4)cc3)cnc2C)cc(OC)c1OC", "test": "enzyme activity, inhibitor", "conditions": "1 µM", "measurement": "inhibition", "result": "4%"}
{"SMILES": "N#CC1(c2ccccn2)CCN(Cc2cc(C(=O)N3CCCC3)c(=O)n3ccccc23)CC1", "test": "cell-free assay, competition with immobilised ligand", "conditions": "1 µM", "measurement": "remaining binding", "result": "87%"}
{"SMILES": "Cc1ccc(NC(=O)c2ccc(C)c(C(F)(F)F)c2)cc1C#Cc1nn(C2CCC(O)CC2)c2ncnc(N)c12 (stereo not drawn)", "test": "cell-free assay", "conditions": "10 µM", "measurement": "remaining signal", "result": "114%"}
{"SMILES": "N#CCCc1ccc2c(c1)-c1[nH]c3ccc([N+](=O)[O-])cc3c1CC(=O)N2", "test": "cell-free assay", "conditions": "0.5 µM", "measurement": "remaining signal", "result": "57.7%"}
{"SMILES": "COc1cc2ncnc(Nc3ccc(Oc4ccccc4)cc3C)c2cc1OC", "test": "enzyme activity, inhibitor", "conditions": "1 µM", "measurement": "inhibition", "result": "9%"}
{"SMILES": "C[C@@H]1CN(c2cc(-c3nn(C)c4ccc(OC5(C)CC5)cc34)ncn2)C[C@H](C)O1", "test": "cell-free assay, competition with immobilised ligand", "conditions": "1 µM", "measurement": "remaining binding", "result": "79%"}
{"SMILES": "O=C1NC(=O)c2cc(Nc3ccc(F)cc3)c(Nc3ccc(F)cc3)cc21", "test": "cell-free assay", "conditions": "0.5 µM", "measurement": "remaining signal", "result": "93.7%"}
{"SMILES": "Cn1c2c(Cl)c(Cl)ccc2c2cc(N)[nH]c(=O)c21", "test": "thermal stability, DSF", "conditions": "10 µM", "measurement": "ΔTm", "result": "0.6 °C"}
{"SMILES": "CNC(=O)c1cc(Oc2ccc(NC(=O)Nc3ccc(Cl)c(C(F)(F)F)c3)cc2)ccn1", "test": "enzyme activity, inhibitor", "conditions": "0.3 µM", "measurement": "inhibition", "result": "-9%"}
{"SMILES": "c1ccc(CNc2nc(N3CCOc4ccccc43)nc3c2CCCC3)cc1", "test": "target engagement in cells, inhibitor, chemoproteomics", "conditions": "20 mM", "measurement": "inhibition", "result": "-7%"}
{"SMILES": "O=C(O)[C@@H]1[C@@H](Cn2nnc3ccccc3c2=O)CC[C@H]1C(=O)c1ccc(OCCC2CCOCC2)cc1", "test": "cell-free assay, competition with immobilised ligand", "conditions": "1 µM", "measurement": "remaining binding", "result": "99%"}
{"SMILES": "Cn1c2c(Cl)c(Cl)ccc2c2cn[nH]c(=O)c21", "test": "thermal stability, DSF", "conditions": "10 µM", "measurement": "ΔTm", "result": "0.7 °C"}
{"SMILES": "CC1=C(C#N)C(c2ccc3c(c2)c(NC(=O)c2ccccc2C)nn3C)C(C#N)=C(C)N1", "test": "cell-free assay, competition with immobilised ligand", "conditions": "1 µM", "measurement": "remaining binding", "result": "100%"}
{"SMILES": "Cn1c2c(c3ccc(Cl)c(Cl)c31)C(C#N)C(C)(C)NC2=O (stereo not drawn)", "test": "thermal stability, DSF", "conditions": "10 µM", "measurement": "ΔTm", "result": "0.6 °C"}
